Experimental data from ChEMBL document CHEMBL1136771, “Differential binding modes of diacylglycerol (DAG) and DAG lactones to protein kinase C (PK-C)” (J Med Chem, 2003).

Assay: Partition coefficient (logP)
Type: physicochemical
Conditions: octanol/water
Method in brief: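 Octanol/water log P was calculated, not measured, using a fragment-based atom/fragment-contribution estimation program applied to each ligand structure.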

| Compound | logP |
| --- | --- |
| CC(C)C(CC(=O)OC[C@H](CO)OC(=O)CC(C(C)C)C(C)C)C(C)C | 5.8 |
| CC(C)C/C=C1/CC(CO)(COC(=O)CC(C(C)C)C(C)C)OC1=O (stereo not given) | 4.1 |
| CC(C)=C1CC(CO)(COC(=O)CC(C(C)C)C(C)C)OC1=O (stereo not given) | 3.2 |
| CC(C)C(=CC(=O)O[C@@H](CO)COC(=O)CC(C(C)C)C(C)C)C(C)C | 5.7 |
| CC(C)CC(=O)OCC1(CO)CC(=C(C(C)C)C(C)C)C(=O)O1 (stereo not given) | 3.2 |
| CC(C)CC(=O)OCC1(CO)C/C(=C/CC(C(C)C)C(C)C)C(=O)O1 (stereo not given) | 4.1 |
| CC(C)C/C=C1\CC(CO)(COC(=O)CC(C(C)C)C(C)C)OC1=O (stereo not given) | 4.1 |
| CC(C)CC(=O)OCC1(CO)C/C(=C\CC(C(C)C)C(C)C)C(=O)O1 (stereo not given) | 4.1 |
| CC(C)=CC(=O)O[C@@H](CO)COC(=O)CC(C(C)C)C(C)C | 3.9 |
| CC(C)CC(=O)OC[C@H](CO)OC(=O)C=C(C(C)C)C(C)C | 3.9 |
